Screening data as filed in PubChem.
In the library only some 1.8% were active in any assay of this set; here they are far more common.
NR2E3 ag-1 – inhibitors of NR2E3-RetCOR corepressor binding, primary screen, NR2E3 agonist project, biochemical, TR-FRET, GST-NR2E3, biotin-RetCOR; Photoreceptor-specific nuclear receptor (Homo sapiens), Q9Y5X4; 1536-well; inhibition of corepressor binding, % at 4.78 µM; hit rate 0.12% among 320,000;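 active = percent inhibition above the cutoff of mean plus 3 SD of all tested compounds, set per screening campaign, cut at about 20% in these data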;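 note: 0% = DMSO wells and 100% = biotin wells as full block of FRET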
Target sequence (Q9Y5X4 whole entry, looked up): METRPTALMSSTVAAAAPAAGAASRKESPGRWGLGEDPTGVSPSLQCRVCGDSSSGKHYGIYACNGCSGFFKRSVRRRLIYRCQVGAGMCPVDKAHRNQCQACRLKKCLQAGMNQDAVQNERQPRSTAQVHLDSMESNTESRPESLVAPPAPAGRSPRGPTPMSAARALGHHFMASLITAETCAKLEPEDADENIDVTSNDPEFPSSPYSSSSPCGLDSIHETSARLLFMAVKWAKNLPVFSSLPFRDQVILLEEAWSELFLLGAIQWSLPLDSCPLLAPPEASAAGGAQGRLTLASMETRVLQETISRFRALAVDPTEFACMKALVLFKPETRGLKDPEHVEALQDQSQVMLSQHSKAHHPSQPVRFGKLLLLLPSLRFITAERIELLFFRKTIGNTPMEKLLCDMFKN
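System: GST-tagged NR2E3 plus biotinylated RetCOR corepressor; Buffer or medium: pH 7.5 Tris-based buffer; Probe or stimulus: RetCOR corepressor, biotinylated, 7 nM; Doses: compound at 4.8 µM, single dose; Schedule: 5 h incubation at 4 °C; Technique: time-resolved FRET; Evaluation: percent inhibition of TR-FRET ratio; Replication: one well per compound, singlicate testing.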
NR2E3 ag-2 – NR2E3 agonists in two-hybrid cells, primary screen, cell-based, luminescence, CHO-S, Gal4-NCOR/VP16-NR2E3 | inhibition of corepressor binding, % at 3.98 µM | Photoreceptor-specific nuclear receptor (Homo sapiens), Q9Y5X4 | hit rate 0.35% among 360,000 | luciferase;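 active = inhibition above the mean of all tested compounds plus 3 SD, cut at about 70% in these data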;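 note: 0% = DMSO with NR2E3 transfected cells and 100% = cells lacking NR2E3 construct; higher means lower luciferase signal from less NR2E3 corepressor binding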
Jurkat NFkB inh – inhibitors of induced NF-kB luciferase reporter, primary screen, TCR NF-kB activation inhibitor project, cell-based, luminescence, uHTS. inhibition, % at 4 µM. Jurkat, PMA/ionomycin-induced NF-kB luciferase reporter. AID 435003, 2010. hit rate 0.53% among 330,000; in the data active = inhibition above about 50%
697 NFkB inh – inhibitors of PMA/ionomycin-induced NF-kB reporter, 697 cells, primary screen, B-cell NF-kB inhibitor project, cell-based, luminescence, uHTS | 697 B-cell NF-kB luciferase reporter, 16 h | inhibition, % at 4 µM | hit rate 0.33% among 330,000; in the data active = inhibition above about 35%
GalR3 antagonist – GalR3 antagonists in HEK293 cells, primary screen, cell-based, fluorescence readout; inhibition, % at 3 µM; hit rate 0.44% among 360,000; HEK293 GalR3-CNG cAMP membrane potential fluorescence; galR3 body fused to GalR1 C-terminus; Galanin receptor type 3 (Homo sapiens), O60755; AID 651719, 2012;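 active = inhibition above the screen-wide average plus 3 SD, cut at about 13% in these data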;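 note: forskolin and galanin both at EC90 stimulate the cells; cAMP rise reported by CNG channel membrane potential dye signal; 0% = forskolin plus galanin with DMSO and 100% = forskolin alone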
Target sequence (O60755 1-299 limits assumed): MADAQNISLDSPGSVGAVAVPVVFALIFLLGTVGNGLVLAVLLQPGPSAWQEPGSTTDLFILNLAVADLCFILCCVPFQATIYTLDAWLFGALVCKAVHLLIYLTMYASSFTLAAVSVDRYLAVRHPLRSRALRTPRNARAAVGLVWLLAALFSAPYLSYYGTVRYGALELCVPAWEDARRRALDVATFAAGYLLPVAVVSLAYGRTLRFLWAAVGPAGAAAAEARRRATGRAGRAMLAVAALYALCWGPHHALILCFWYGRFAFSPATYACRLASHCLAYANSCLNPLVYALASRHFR
Gli-Sufu block – Gli-Sufu pathway antagonists, primary screen, luciferase luminescence, Sufu-KO-LIGHT cells, uHTS. AID 588413, 2011. Sufu-KO-LIGHT fibroblasts, Gli luciferase reporter luminescence. inhibition, % at 5 µM. hit rate 0.74% among 340,000;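 active = inhibition above about 55%, limit read from the data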;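 note: 0% = DMSO-treated cells and 100% = wells with medium but no cells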
Jurkat NFkB conf – PMA/ionomycin-induced NF-kB reporter inhibitors, Jurkat retest, confirmation, T-cell NF-kB inhibitor project, cell-based, luminescence, single concentration; shares compounds with Jurkat NFkB inh; Jurkat NF-kB luciferase, 16 h; inhibition, % at 4 µM; hit rate 27% among 2,700; AID 435020, 2010;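 active = inhibition reaching about 45% at 4 µM in either replicate, limit read from the data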;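 note: plate controls were PMA/ionomycin stimulated DMSO wells for no effect and unstimulated DMSO wells for full effect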
The depositor's hits bear a star; / = not tested or not shown.

SMILES	NR2E3 ag-1	NR2E3 ag-2	Jurkat NFkB inh	697 NFkB inh	GalR3 antagonist	Gli-Sufu block	Jurkat NFkB conf
CC(=O)O[C@H]1C(=O)[C@@]2(C)[C@H]([C@H](OC(=O)c3ccccc3)[C@]3(O)C[C@H](OC(=O)[C@H](O)C(NC(=O)c4ccccc4)c4ccccc4)C(C)=C1C3(C)C)[C@]1(OC(C)=O)CO[C@@H]1C[C@@H]2O (some centres not stated)	4.7	-20.9	58.8*	-27.4	/	29.1	60.4*
Cc1c(C(=O)OCC(C)C)[nH]c2c1C(=O)CC(c1cccs1)C2 (configuration not stated)	0.9	-61.5	51.4*	-19.0	-6.5	36.6	48.6
CCN1/C(=C/c2ccc3cc(C)ccc3[n+]2CC)Sc2ccc3sccc3c21	-6.3	25.2	92.2*	-13.4	/	86.6*	64.5*
O=C(c1ccncc1)N(Cc1ccco1)Cc1cc2ccccc2[nH]c1=O	1.0	-1.0	15.3	5.5	-5.6	4.2	/
O=C(NCc1ccccc1)C1CCN(S(=O)(=O)N2CCCCCC2)CC1	-0.2	-2.2	0.2	1.1	-2.4	-4.2	/
CN1CCCCC(NC(=O)C2CCCCC2)C1=O (configuration not stated)	/	/	/	/	-1.7	/	/
CCOc1ccc(N=Nc2ccc(O)c3ncccc23)cc1	/	-9.2	89.3*	-117.3	-9.8	-13.6	2.6
N#CC1=C(N)OC2=C(CCc3ccccc32)C1c1ccccc1 (configuration not stated)	-0.7	-60.2	75.7*	-36.6	-5.3	24.8	7.5
COC(=O)C1=C(C)N(C)C(=NCc2cc(OC)c(OC)c(OC)c2)NC1c1cccc(Cl)c1 (configuration not stated)	/	/	/	/	-6.0	/	/
CCN(CC)CCCNc1ccc(-c2nnc(-c3ccc(OCC(C)C)cc3)o2)cn1	3.1	21.5	60.4*	-45.5	-12.1	-4.8	26.3
Cc1ccc(Cc2c(-c3cccc(Br)c3)nc3c4ccccc4ccn23)cc1	/	/	/	/	-6.8	/	/
CC(Oc1ccc(Cl)cc1Cl)C(=O)Nc1ccc(O)cc1 (configuration not stated)	4.2	-10.1	3.7	8.6	-4.1	10.6	/
O=C(NCCc1ccccc1)c1ccc2c(c1)OCCO2	-0.8	46.0	54.2*	21.7	-1.4	34.5	69.6*
Cc1ccc(-n2c(C)cc(/C=c3/sc4nc5ccccc5n4c3=O)c2C)cc1	2.1	/	55.7*	-57.0	/	7.3	19.2
COc1ccc(-c2c(C3=CCCCC3)oc3ccc(-c4ccc5c(c4)OCO5)cc23)cn1	4.0	-14.2	1.8	-14.8	2.4	-3.4	/
COc1ccc(/C=C/C(=O)OCCNC(=O)c2ccncc2)cc1OC	1.4	18.5	-9.6	0.8	1.1	-1.9	/
COc1ccccc1-c1cc(-c2ccc(C)cc2)nc(SCc2nnc(-c3ccccc3)o2)c1C#N	-4.3	-6.8	4.2	5.9	-7.1	15.2	/
Cc1ccc(/C=C/c2ccc(N(C)C)cc2)[n+](C)c1	-11.1	-14.4	68.5*	26.2	-7.9	84.7*	41.0
C=CCN=C1NC(c2cccc(Cl)c2)C(C(=O)OC)=C(C)N1C (configuration not stated)	/	/	/	/	-6.3	/	/
CC(C)C[C@H]1COc2c(Cl)cccc2S(=O)(=O)N1Cc1ccc(F)cc1F	/	/	/	/	-9.1	/	/
COC(=O)C1=C(C)N(Cc2ccccc2C(F)(F)F)C(=NCc2ccc3c(c2)OCO3)NC1c1cccc(C(F)(F)F)c1 (configuration not stated)	/	/	/	/	-7.5	/	/
O=[N+]([O-])c1ccc(N/N=C/c2cccc(O)c2O)cc1	1.9	-150.1	80.9*	-111.6	-1.8	36.0	-5.4
Cc1nnc2ccc(-c3cccc(NS(=O)(=O)c4ccccc4Cl)c3)nn12	0.5	8.3	2.2	31.8	2.8	21.0	/
COc1ccc2nc(C)cc(SCC(=O)NNC(=O)COc3ccccc3)c2c1	1.6	-7.2	-9.2	13.3	-4.1	-17.3	/
COc1ccc(S(=O)(=O)Cc2ccc(C(=O)N3CCN(c4cccc(C)c4)C(C)C3)o2)cc1 (configuration not stated)	3.4	-33.2	60.6*	-49.3	-6.2	-2.2	20.8
SMILES	NR2E3 ag-1	NR2E3 ag-2	Jurkat NFkB inh	697 NFkB inh	GalR3 antagonist	Gli-Sufu block	Jurkat NFkB conf
Cc1cccc(-c2noc(-c3ccc(Cl)cc3[N+](=O)[O-])n2)c1	-1.6	-0.4	-160.7	-186.6	-1.4	-98.3	-103.0
CCOC(=O)N1CCN(S(=O)(=O)c2cc(OCC(=O)NC3CCCCC3)c(C)cc2Cl)CC1	-0.3	2.3	7.1	-8.2	-3.4	38.1	/
CC(C)c1ccc(/C=C/C(=O)NC(=S)NN2CCOCC2)cc1	/	0.8	3.3	0.5	-1.6	34.0	/
O=C(NS(=O)(=O)c1cccc(F)c1)[C@H]1O[C@@H](n2ccc(=O)[nH]c2=O)[C@H](O)[C@@H]1O	/	/	/	/	-5.3	/	/
COC(=O)N1C[C@H](OCc2ccc3c(c2)OCO3)[C@H]2C[C@@H]1c1ccccc1O2	/	/	/	/	-1.2	/	/
Nc1cc(S(=O)(=O)Nc2ccccc2Cl)ccc1N1CCOCC1	0.0	-16.5	11.7	-9.4	-3.7	-4.6	/
Cn1nc(-c2ccc(Cl)cc2)c2cc(C(=O)N3CCN(c4ccccc4)CC3)sc21	1.2	-47.1	14.9	-2.7	-1.6	-3.3	/
COc1ccc(N=C2S/C(=C\c3ccc(N4CCOCC4)o3)C(=O)N2CCc2c[nH]c3ccccc23)cc1	1.6	-4.6	100.0*	-37.5	/	/	39.0
C[C@H](O)[C@@H]1CN2CCc3ccc(-c4ccc5c(c4)OCO5)cc3[C@@H]2C[C@@H]1N(C)C(=O)c1ccco1	/	/	/	/	2.5	/	/
O=C(N/N=C/c1sc(N2CCOCC2)nc1-c1ccccc1)c1ccc(O)cc1	-3.4	-17.9	2.3	31.0	-4.2	-7.1	/
CC(NC(=O)c1cccc(Cl)c1)C1CC2CCC1C2 (configuration not stated)	4.1	-5.3	4.8	-2.0	-6.3	-8.9	/
CCOCCOC(=O)c1[nH]c2c(c1C)C(=O)CC(c1cccs1)C2 (configuration not stated)	-1.6	-7.8	74.8*	15.6	-2.0	30.9	46.1
COc1ccc2c(c1OC)C(=O)N1c3ccccc3C(=O)N(c3ccccc3)C21 (configuration not stated)	-1.2	28.0	53.6*	27.8	-1.8	1.7	5.6
Cc1[nH]c2ccccc2c1/C=N/NC(=O)c1cc(-c2ccccc2)n[nH]1	3.9	-22.5	-1.6	5.7	-4.4	-3.3	/
Cc1cccc(N2CCN(C(=O)c3c(-c4ccccc4)noc3C)CC2)c1C	-2.9	-62.9	68.3*	-51.0	-3.2	26.9	40.7
CCC(C)NC(=O)c1cc(-c2ccc(OC)cc2)on1 (configuration not stated)	-1.8	-137.7	-131.7	-94.1	-4.7	-23.6	/
COc1cc2c(cc1OC)C(COc1ccc([N+](=O)[O-])cc1)N(C(C)=O)CC2 (configuration not stated)	-0.7	14.1	67.9*	-42.1	-9.7	3.8	23.6
CCOc1ccc(C(C)=O)cc1COc1cccnc1[N+](=O)[O-]	-2.2	-26.4	53.8*	-11.2	-5.8	-26.5	18.9
CCCCCCCCCCCCNC[C@@H]1CSCCS(=O)(=O)N1	/	/	/	/	-4.9	/	/
